“And” between values parts separate entries of the source, which are not always exact repeats. Equal entries are not always repeated.
Tests used:
[1] = tested on: OVCAR-3; assay: Cytotoxicity by measuring inhibitory concentration against ovcar-3 tumor cell line; assay type: functional, cell-based, Homo sapiens
[2] = tested on: 1A9; assay: Cytotoxicity against 1A9 human ovarian carcinoma cells; assay type: functional, cell-based
[3] = tested on: Nucleic Acid; assay: Binding affinity towards DNA extracted from MOLT-4 cells; assay type: cell-free; conditions: Homo sapiens
[4] = In vitro cytotoxicity against leukemia P-388 tumor cells; assay type: functional, cell-based; conditions: Mus musculus, P388
[5] = target: Tubulin beta-4B chain (Homo sapiens) (UniProt P68371); assay: (§1) Tubulin polymerization at a concentration of 100 uM incubated for 90 minutes
In short: (§2)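 Tubulin polymerization was read as percent polymerization, with test drug at 100 µM and a 90 min incubation.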

[6] = tested on: 1A9; assay: Inhibition concentration against human ovarian 1A9 tumor cells; assay type: functional, cell-based
[7] = target: Tubulin beta-4B chain (Homo sapiens) (UniProt P68371); assay: as §1; assay type: functional; in short: as §2
[8] = tested on: 1A9/ptx-22; assay: (§3) Inhibitory concentration against beta-tubulin mutant 1A9PTX22 cell line; assay type: functional, cell-based; conditions: Homo sapiens
[9] = target: Tubulin beta-4B chain (Homo sapiens) (UniProt P68371); assay: Percent […] of tubulin by the compound; assay type: functional; in short: as §2
[10] = tested on: 1A9/ptx-10; assay: (§4) Inhibitory concentration against beta-tubulin mutant 1A9PTX10 cell growth; assay type: functional, cell-based; conditions: Homo sapiens
[11] = tested on: 1A9/ptx-22; assay: as §3; assay type: functional, cell-based; conditions: Homo sapiens; remark: listed apart in the source
[12] = tested on: 1A9; assay: Inhibitory concentration against ovarian carcinoma 1A9 cell growth; assay type: functional, cell-based; conditions: Homo sapiens
[13] = tested on: 1A9/ptx-10; assay: as §4; assay type: functional, cell-based; conditions: Homo sapiens; remark: listed apart in the source
[14] = Antiproliferation activity against cancer cell lines by mixed-lymphocyte-reaction proliferation assay; assay type: functional, cell-based; conditions: Homo sapiens
[15] = tested on: Bacteria; assay: Minimum inhibitory concentration against bacterial strains; assay type: functional

Sequence of Tubulin beta-4B chain (Homo sapiens) (P68371 whole entry): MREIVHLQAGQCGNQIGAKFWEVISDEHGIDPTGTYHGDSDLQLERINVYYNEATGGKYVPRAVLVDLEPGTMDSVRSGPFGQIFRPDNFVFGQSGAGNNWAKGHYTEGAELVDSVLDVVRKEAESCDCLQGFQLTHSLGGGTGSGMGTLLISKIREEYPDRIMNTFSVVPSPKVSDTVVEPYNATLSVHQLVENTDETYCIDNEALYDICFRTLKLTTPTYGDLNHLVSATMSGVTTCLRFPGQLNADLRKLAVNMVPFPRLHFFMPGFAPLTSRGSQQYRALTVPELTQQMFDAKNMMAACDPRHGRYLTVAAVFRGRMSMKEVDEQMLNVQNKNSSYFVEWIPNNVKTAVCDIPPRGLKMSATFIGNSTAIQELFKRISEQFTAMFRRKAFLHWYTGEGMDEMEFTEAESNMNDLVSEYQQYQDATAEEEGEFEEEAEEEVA

With `CC(=O)O[C@@H]1C2=C(C)[C@@H](OC(=O)[C@H](O)[C@@H](NC(=O)c3ccccc3)c3ccccc3)C[C@@](O)([C@@H](OC(=O)c3ccccc3)c3ccccc3[C@H]1OC(C)=O)C2(C)C` the IC50 ([1]; ovcar-3) was 28 nM and 280 nM.
`CC/C=C\C=C/C(=O)N/C=C\C[C@H]1C[C@H]2C[C@H](O)C[C@H](Cc3cccc(O)c3C(=O)O1)O2` gave an IC50 [2] of 70.7 nM.
For `CCNC1COC(OC2C(OC)OC(C)C(NOC3CC(O)C(SC(=O)c4c(C)c(F)c(OC5OC(C)C(O)C(OC)C5O)c(OC)c4OC)C(C)O3)C2O)CC1OC` (configuration not stated), the K obs [3] was 44 µM.
With `Cc1cc(O)c2c(c1)[C@H]1[C@@H](C(C)C)CC[C@@]1(C)C(=O)C2=O` the IC50 [4] was 13900 nM.
`CCOC(=O)/C1=C/[C@@H]2[C@@H](C(C)C)CC=C(C)[C@@H]2C[C@H](OC(=O)/C=C/c2cn(C)cn2)[C@]2(C)C=C[C@@]1(O)O2` [SARCODICTYIN B] showed a TP [5] of 71%, an IC50 [6] of 2 nM and a TP [7] of 71%.
For `O=C(/C=C/c1ccccc1)N/C=C/C[C@H]1C[C@H]2C[C@H](O)C[C@H](Cc3cccc(O)c3C(=O)O1)O2`, the IC50 [2] was 50 nM.
For `C/C(=C\c1ccc(C)cn1)[C@@H]1C[C@@H]2O[C@]2(C)CCC[C@H](C)[C@H](O)[C@@H](C)C(=O)C(C)(C)[C@@H](O)CC(=O)O1`, the IC50 [8] was 0.15 nM, the TP [9] was 92% and the IC50 [10] was 0.6 nM. It also gave an IC50 [11] of 0.15 nM, an IC50 [12] of 0.15 nM and an IC50 [13] of 0.6 nM.
Work on `CCNC1COC(OC2C(OC)OC(C)C(NOC3CC(O)C(SC(=O)c4c(C)c(C)c(OC5OC(C)C(O)C(OC)C5O)c(OC)c4OC)C(C)O3)C2O)CC1OC` (configuration not stated) yielded a K obs [3] of 38 µM.
`C/C(=C\c1csc(C)n1)[C@@H]1C[C@@H]2O[C@]2(CF)CCC[C@H](C)[C@H](O)[C@@H](C)C(=O)C(C)(C)[C@@H](O)CC(=O)O1` gave an IC50 [8] of 0.2 nM, a TP [9] of 93% and an IC50 [10] of 0.4 nM. For the same compound, the IC50 [11] was 0.2 nM, the IC50 [12] was 0.2 nM and the IC50 [13] was 0.4 nM.
`COC(=O)/C1=C/[C@@H]2[C@@H](C(C)C)CC=C(C)[C@@H]2C[C@H](OC(=O)/C=C/c2cn(C)cn2)[C@]2(C)C=C[C@@]1(O)O2` [SARCODICTYIN A] gave a TP [5] of 67%, an IC50 [6] of 340 nM and a TP [7] of 67%.
For `C/C(=C\c1cccc(C)n1)[C@@H]1C[C@@H]2O[C@]2(C)CCC[C@H](C)[C@H](O)[C@@H](C)C(=O)C(C)(C)[C@@H](O)CC(=O)O1`, the IC50 [8] was 18 nM, the TP [9] was 45% and the IC50 [10] was 72 nM. For the same compound, the IC50 [11] was 18 nM, the IC50 [12] was 9 nM and the IC50 [13] was 72 nM.
For `C/C(=C\c1csc(C)n1)[C@@H]1C[C@@H]2O[C@@H]2CCC[C@H](C)[C@H](O)[C@@H](C)C(=O)C(C)(C)[C@@H](O)CC(=O)O1` [EPOTHILONE A], the IC50 [8] was 5.9 nM, the TP [9] was 76% and the IC50 [10] was 20 nM. It also gave an IC50 [11] of 5.9 nM, an IC50 [12] of 2.2 nM and an IC50 [13] of 20 nM.
In the case of `CSc1nc(/C=C(\C)[C@@H]2C/C=C\CCC[C@H](C)[C@H](O)[C@@H](C)C(=O)C(C)(C)[C@@H](O)CC(=O)O2)cs1`, the IC50 [8] is reported as 28 nM, the TP [9] is reported as 92% and the IC50 [10] is reported as 22 nM. For the same compound, the IC50 [11] was 28 nM, the IC50 [12] was 9 nM and the IC50 [13] was 22 nM.
In the case of `CCCCCCCCCC[C@H]1C[C@H]1CCCC/C=C\CC[C@@H](O)C(=O)N[C@@H](CO[C@@H]1O[C@@H](CO)[C@@H](O)[C@H](O)[C@@H]1OC/C=C(\C)CCC=C(C)C)[C@H](O)CCCCCCC[C@@H]1C[C@@H]1CCCCCCCCCC`, the IC50 [14] is reported as 28000 nM.
Compound `CC/C=C/C=C/C(=O)N/C=C/C[C@H](O)C[C@H]1C[C@H](OC(C)=O)C[C@H](Cc2cccc3c2C(=O)OC(C)(C)O3)O1` has an IC50 [2] of 35 nM.
Compound `CCOC(=O)c1c(OCC)cc(C)cc1[C@H]1[C@@H](C(C)C)CC[C@@]1(C)C(=O)OCC` has an IC50 [4] of 54200 nM.
Compound `Cc1cccc(C)c1SSCCNC(=O)/C(Cc1cccc(Br)c1)=N/O` has an MIC [15] of 0.11 ug m/L.
For `C/C(=C\c1ccccn1)[C@@H]1C[C@@H]2O[C@]2(C)CCC[C@H](C)[C@H](O)[C@@H](C)C(=O)C(C)(C)[C@@H](O)CC(=O)O1`, the IC50 [8] was 0.15 nM, the TP [9] was 79.5% and the IC50 [10] was 1 nM. It also gave an IC50 [11] of 0.15 nM, an IC50 [12] of 0.1 nM and an IC50 [13] of 1 nM.
`CC/C=C\C=C/C(=O)N/C=C/C[C@H]1C[C@H]2C[C@H](O)C[C@H](Cc3cccc(O)c3C(=O)O1)O2` [APICULAREN A] gave an IC50 [2] of 0.78 nM.
With `CCCCCCCCCC[C@H]1CC1CCCC/C=C\CC[C@@H](O)C(=O)N[C@@H](CO[C@@H]1OC(CO)[C@@H](O)[C@H](O)[C@@H]1OCC=C(C)C)[C@H](O)CCC/C=C\CCCC[C@@H]1C[C@@H]1CCCCCCCCCC` (single isomer, unassigned) the IC50 [14] was greater than 50000 nM.
With `CC(=O)OC1C(=O)[C@@]2(C)[C@H]([C@H](OC(=O)c3ccc(N(C)C)cc3)[C@]3(O)C[C@H](OC(=O)[C@H](O)[C@@H](NC(=O)c4ccccc4)c4ccccc4)C(C)=C1C3(C)C)[C@]1(OC(C)=O)CO[C@@H]1C[C@@H]2O` (some centres not stated) the IC50 ([1]; Homo sapiens, OVCAR-3) was 2210 nM and the IC50 ([1]; ovcar-3) was 2200 nM.
For `CCNC1COC(OC2C(OC)OC(C)C(NOC3CC(O)C(SC(=O)c4c(C)c(Cl)c(OC5OC(C)C(O)C(OC)C5O)c(OC)c4OC)C(C)O3)C2O)CC1OC` (configuration not stated), the K obs [3] was 32 µM.

Source: ChEMBL document CHEMBL1143652, “Joys of molecules. 2. Endeavors in chemical biology and medicinal chemistry” (J Med Chem, 2005)
